Test results published in ChEMBL document CHEMBL4433205, “Dual Pharmacophores Explored via Structure-Activity Relationship (SAR) Matrix: Insights into Potent, Bifunctional Opioid Ligand Design” (J Med Chem, 2019).
Active and inactive are the calls of the source.

What was measured:
[1] = molecular target: T1, Delta-type opioid receptor (Rattus norvegicus, UniProt P33533); experiment: Agonist activity at rat delta opioid receptor expressed in rat C6 cell membranes assessed as stimulation of [35S]GTPgammaS binding measured after 1 hr; format: functional
T1 sequence (P33533 whole entry): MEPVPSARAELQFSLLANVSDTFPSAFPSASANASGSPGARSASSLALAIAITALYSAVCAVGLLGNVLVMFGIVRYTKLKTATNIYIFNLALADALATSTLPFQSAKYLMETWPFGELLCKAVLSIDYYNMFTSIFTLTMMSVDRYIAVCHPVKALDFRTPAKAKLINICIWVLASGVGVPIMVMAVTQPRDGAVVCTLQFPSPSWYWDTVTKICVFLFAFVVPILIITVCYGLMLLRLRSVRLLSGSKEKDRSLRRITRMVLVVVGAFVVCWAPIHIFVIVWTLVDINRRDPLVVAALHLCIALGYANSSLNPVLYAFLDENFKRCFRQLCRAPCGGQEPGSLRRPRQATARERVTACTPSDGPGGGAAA

[2] = molecular target: T1, Delta-type opioid receptor; experiment: Displacement of [3H]diprenorphine from rat delta opioid receptor expressed in rat C6 cell membranes measured after 1 hr by liquid scintillation counting method
Mu-type opioid receptor [3] = molecular target: T2, Mu-type opioid receptor (Rattus norvegicus, UniProt P33535); experiment: (§1) Agonist activity at rat mu opioid receptor expressed in rat C6 cell membranes assessed as stimulation of [35S]GTPgammaS binding measured after 1 hr; format: functional
T2 sequence (P33535 whole entry): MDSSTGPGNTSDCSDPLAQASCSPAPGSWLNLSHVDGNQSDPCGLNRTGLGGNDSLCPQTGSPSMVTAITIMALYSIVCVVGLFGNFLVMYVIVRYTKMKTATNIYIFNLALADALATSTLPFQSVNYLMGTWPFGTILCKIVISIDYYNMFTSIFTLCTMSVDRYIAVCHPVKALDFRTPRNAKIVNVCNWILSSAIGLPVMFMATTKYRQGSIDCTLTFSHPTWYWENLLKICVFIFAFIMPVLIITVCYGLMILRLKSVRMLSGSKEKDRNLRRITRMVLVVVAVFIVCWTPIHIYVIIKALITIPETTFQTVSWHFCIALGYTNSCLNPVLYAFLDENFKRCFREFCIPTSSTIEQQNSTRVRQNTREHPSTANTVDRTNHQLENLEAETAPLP
Procedure, shortened: (§2)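 Membranes (10–20 μg protein/tube) from stably transfected cells incubated 1 h at 25°C in 50 mM Tris-HCl, 100 mM NaCl, 5 mM MgCl2, pH 7.4, with 0.1 nM [35S]-GTPγS, 30 μM GDP and varying test concentrations; filtration, scintillation counting.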

[4] = molecular target: T3, Kappa-type opioid receptor (Homo sapiens, UniProt P41145); experiment: Displacement of [3H]diprenorphine from human kappa opioid receptor expressed in CHO cell membranes measured after 1 hr by liquid scintillation counting method
T3 sequence (P41145 whole entry): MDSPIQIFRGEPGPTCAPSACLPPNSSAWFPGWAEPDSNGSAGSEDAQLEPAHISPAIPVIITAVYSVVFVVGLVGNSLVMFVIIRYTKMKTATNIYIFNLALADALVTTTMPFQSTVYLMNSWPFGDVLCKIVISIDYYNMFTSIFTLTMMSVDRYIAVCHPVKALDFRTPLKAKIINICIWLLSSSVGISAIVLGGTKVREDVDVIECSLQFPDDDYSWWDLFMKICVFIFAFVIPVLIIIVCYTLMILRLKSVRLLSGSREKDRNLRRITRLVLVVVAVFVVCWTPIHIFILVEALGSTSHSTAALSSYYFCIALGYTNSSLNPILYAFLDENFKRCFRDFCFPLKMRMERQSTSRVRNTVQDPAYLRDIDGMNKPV
Procedure, shortened: (§3)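 Competition with 0.2 nM [3H]-diprenorphine on membranes (20 μg protein/tube) from stably transfected cells in 50 mM Tris-HCl pH 7.4, 1 h at room temperature with shaking; GF/C filtration, three washes, scintillation counting. Nonspecific binding defined with 10 μM naloxone.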

[5] = molecular target: Mu-type opioid receptor (Rattus norvegicus) (UniProt P33535); experiment: Agonist activity at rat mu opioid receptor expressed in rat C6 glioma cell membranes assessed as stimulation of [35S]GTPgammaS binding measured after 1 hr relative to DAMGO; format: functional
Chain of Mu-type opioid receptor (Rattus norvegicus) (P33535 whole entry): as the sequence (P33535 whole entry) above

Mus musculus [6] = experiment: Antinociceptive activity in C57BL/6 mouse assessed as increase in latency to tail withdrawal by measuring time of action at 10 mg/kg, ip administered as bolus dose by warm water tail withdrawal assay; format: functional
Procedure, shortened: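 Male C57BL/6 mice; saline ip, baseline 30 min later, then single 10 mg/kg ip bolus in 5% DMSO/saline. Tail withdrawal in 50°C water (20 s cutoff) at 5, 15, 30 min and every 30 min until return to baseline; duration = time from dosing to baseline return, done only for fully active compounds.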

Mus musculus [7] = experiment: Antinociceptive activity in C57BL/6 mouse assessed as increase in latency to tail withdrawal up to 10 mg/kg, ip administered at 30 mins interval measured during compound dosing by warm water tail withdrawal assay relative to control; format: functional
Procedure, shortened: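 Male C57BL/6 mice, 20–30 g, 8–16 weeks. Saline ip, baseline latency 30 min later; then cumulative ip doses 1, 3.2, 10 mg/kg in 5% DMSO/saline at 30 min intervals, latency read 30 min after each. Tail tip (2–3 cm) in 50°C water, 20 s cutoff; expressed as % MPE (MPE = 20 s).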

[8] = molecular target: T3, Kappa-type opioid receptor; experiment: Agonist activity at human kappa opioid receptor expressed in CHO cell membranes assessed as stimulation of [35S]GTPgammaS binding measured after 1 hr; format: functional
Mu-type opioid receptor [9] = molecular target: T2, Mu-type opioid receptor; experiment: Displacement of [3H]diprenorphine from rat mu opioid receptor expressed in rat C6 cell membranes measured after 1 hr by liquid scintillation counting method; procedure, shortened: as §3
[10] = molecular target: T3, Kappa-type opioid receptor; experiment: Agonist activity at human kappa opioid receptor expressed in CHO cell membranes assessed as stimulation of [35S]GTPgammaS binding to G protein incubated for 1 hr relative to U69,593; format: functional
[11] = Lipophilicity, log P of the compound; format: physicochemical; settings: octanol/water
Rattus norvegicus = species on record: Rattus norvegicus; experiment: Selectivity ratio of Ki for rat delta opioid receptor expressed in rat C6 cell membranes to Ki for rat mu opioid receptor expressed in rat C6 cell membranes; format: cell-based
Procedure, shortened: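 Competition binding against 0.2 nM [3H]-diprenorphine, using C6 membranes expressing rat MOR or rat DOR (20 μg protein/tube). Run in 50 mM Tris-HCl pH 7.4, 1 h at room temperature with shaking, then filtration and scintillation counting. Nonspecific binding with 10 μM naloxone.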

[12] = molecular target: Delta-type opioid receptor (Rattus norvegicus) (UniProt P33533); experiment: Agonist activity at rat delta opioid receptor expressed in rat C6 cell membranes assessed as stimulation of [35S]GTPgammaS binding incubated for 1 hr relative to DPDPE; format: functional
Chain of Delta-type opioid receptor (Rattus norvegicus) (P33533 whole entry): as the sequence (P33533 whole entry) above

[13] = molecular target: Mu-type opioid receptor (Rattus norvegicus) (UniProt P33535); experiment: as §1; format: functional; procedure, shortened: as §2

SMILES | EC50 ([1]; c6) | Ki [2] | EC50 (Mu-type opioid receptor [3]) | Ki [4] | Efficacy [5] | Time (Mus musculus [6]) | MPE (Mus musculus [7]) | EC50 ([8]; cho) | Ki (Mu-type opioid receptor [9]) | Efficacy [10] | logP [11] | Ratio Ki (Rattus norvegicus) | Efficacy [12] | EC50 ([8]; read-out: EC50) | Activity [13] | EC50 ([1]; read-out: EC50)
Cc1cc(O)cc(C)c1C[C@H](N)C(=O)N[C@@H]1CCN(C(=O)c2ccccc2)c2ccc(Cc3ccc4ccccc4c3)cc21.O=C(O)C(F)(F)F | Not Active | 0.46 nM | 7.9 nM | 160 nM | 57% | 150 min | 100% | Not Active | 0.26 nM | inactive |  |  |  |  |  | 
Cc1cc(O)cc(C)c1C[C@H](N)C(=O)N[C@@H]1CCNc2ccc(Cc3ccccc3)cc21.O=C(O)C(F)(F)F |  |  |  |  |  | 120 min | 100% |  |  |  | 3.8 |  |  |  |  | 
CC(=O)N1CC[C@@H](NC(=O)[C@@H](N)Cc2c(C)cc(O)cc2C)c2cc(CN3CCc4ccccc4C3)ccc21.O=C(O)C(F)(F)F | Not Active | 0.89 nM | 6 nM | 0.78 nM | 96% | 240 min | 100% |  | 0.19 nM | 41% | 3.2 | 5 | inactive | 190 nM |  | 
Cc1cc(O)cc(C)c1C[C@H](N)C(=O)N[C@@H]1CCN(C(=O)c2ccccc2)c2ccc(Cc3ccc4c(c3)OCCO4)cc21.O=C(O)C(F)(F)F | Not Active | 0.22 nM |  | 240 nM | inactive |  | inactive |  | 1.5 nM | 60% | 4.4 | 0.2 | inactive | > 500 nM | inactive | 
Cc1cc(O)cc(C)c1C[C@H](N)C(=O)N[C@@H]1CCN(S(C)(=O)=O)c2ccc(Cc3ccccc3)cc21.O=C(O)C(F)(F)F |  | 0.41 nM | 0.23 nM | 8 nM | 98% | 60 min | 100% |  | 0.06 nM | 60% | 3.3 | 7 | 22% | 121 nM |  | 12 nM
Cc1cc(O)cc(C)c1C[C@H](N)C(=O)N[C@@H]1CCNc2ccc(Cc3cnc4ccccc4c3)cc21.O=C(O)C(F)(F)F | Not Active | 1.5 nM | 2.2 nM | 16 nM | 84% |  | inactive | Not Active | 0.1 nM | inactive | 3.7 | 15 | inactive |  |  | 
CC(=O)N1CC[C@@H](NC(=O)[C@@H](N)Cc2c(C)cc(O)cc2C)c2cc(Cc3cnc4ccccc4c3)ccc21.O=C(O)C(F)(F)F |  | 0.2 nM | 1.1 nM | 53 nM | 76% |  | 60% | Not Active | 0.15 nM | inactive | 3.2 | 1 | 35% |  |  | 5.8 nM
Cc1cc(O)cc(C)c1C[C@H](N)C(=O)N[C@@H]1CCN(S(C)(=O)=O)c2ccc(Cc3cnc4ccccc4c3)cc21.O=C(O)C(F)(F)F | Not Active | 0.64 nM | 0.26 nM | 7 nM | 96% |  | 50% | Not Active | 0.23 nM | inactive | 3.1 | 3 | inactive |  |  | 
Cc1cc(O)cc(C)c1C[C@H](N)C(=O)N[C@@H]1CCN(S(C)(=O)=O)c2ccc(Cc3cc4ccccc4o3)cc21.O=C(O)C(F)(F)F | Not Active | 1 nM | 0.34 nM | 8 nM | 102% |  | inactive |  | 0.05 nM | 61% | 3.8 | 20 | inactive | > 500 nM |  | 
Cc1cc(O)cc(C)c1C[C@H](N)C(=O)N[C@@H]1CCN(C(=O)C2CC2)c2ccc(Cc3ccc4ccccc4c3)cc21 |  | 0.37 nM | 0.42 nM | 117 nM | 85% |  | inactive |  | 0.05 nM | 38% | 5.1 | 7 | 32% | > 500 nM |  | 1.9 nM
CC(=O)N1CC[C@@H](NC(=O)[C@@H](N)Cc2c(C)cc(O)cc2C)c2cc(Cc3cc4ccccc4o3)ccc21 |  | 0.73 nM | 1.9 nM | 58 nM | 86% |  | inactive |  | 0.12 nM | 33% | 3.9 | 6 | 30% | > 500 nM |  | 1.6 nM
Cc1cc(O)cc(C)c1C[C@H](N)C(=O)N[C@@H]1CCN(S(C)(=O)=O)c2ccc(Cc3ccc4c(c3)OCCO4)cc21.O=C(O)C(F)(F)F | Not Active | 1.5 nM | 9 nM | 46 nM | 47% |  | 70% |  | 0.07 nM | 39% | 3 | 21 | inactive | > 500 nM |  | 
Cc1cc(O)cc(C)c1C[C@H](N)C(=O)N[C@@H]1CCN(C(=O)c2ccccc2)c2ccc(CN3CCc4ccccc4C3)cc21.O=C(O)C(F)(F)F | Not Active | 4 nM | 4.2 nM | 160 nM | 93% |  | inactive | Not Active | 0.37 nM | inactive | 4.5 | 11 | inactive |  |  | 
